The values that follow come from PMC11792172 (Journal of natural products, 2025).

In test [1] the test system is Na+/K+-ATPase (NKA). Nature of the test: Na+/K+-ATPase activity assay. Format: biochemical. The following applies: for effect on NKA at a high concentration: high concentration (>100 μM), Figure 3. The essentials:
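Luminescent ADP detection read out enzyme activity by quantifying the ADP formed during the enzymatic first half-reaction. Assays were run in triplicate and were representative of three independent experiments. IC50 was obtained from dose-response curves by nonlinear regression.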

Test [2] has as its system MDA-MB-231 breast cancer cells. Put plainly: Cytotoxicity assay. Format: cell-based. The following applies: Homo sapiens, MDA-MB-231, 72 h, read-out: IC50, inhibition of viability, MDA-MB-231.
Test [3] relates to MDA-MB-435 melanoma cells. Put plainly: Cytotoxicity assay. As to conditions: Homo sapiens, MDA-MB-435, 72 h, read-out: IC50, inhibition of viability, MDA-MB-435. Format: cell-based.
Test [4] deals with OVCAR3 ovarian cancer cells. Put plainly: Cytotoxicity assay. Format: cell-based. As to conditions: Homo sapiens, OVCAR-3, 72 h, read-out: IC50, inhibition of viability, OVCAR3.
Test [5] has as its system OVCAR5 ovarian cancer cells. Nature of the test: Cytotoxicity assay. Format: cell-based. As to conditions: Homo sapiens, OVCAR-5, 72 h, read-out: IC50, inhibition of viability, OVCAR5.
Test [6] concerns the target Na+/K+-ATPase (NKA). As to conditions: read-out: IC50, inhibition of NKA activity, cited from earlier work.

Where two headings read alike, the source gives them in different places. Bounds are passed on as bounds.

`CO[C@H]1C[C@H](O[C@H]2CC[C@@]3(C)[C@@H](C2)C[C@@H]2O[C@]24[C@@H]3[C@H](OC(C)=O)C(=O)[C@]2(C)[C@@H](C3=CC(=O)OC3)CC[C@]42O)O[C@@H](C)[C@@H]1OC(C)=O` [1a, (−)-11,4′-di-O-acetylcryptanoside A]: the “effect on NKA at a high concentration” value in the test on Na+/K+-ATPase (NKA) [1] is on record as “activate NKA”.
One may read the IC50 as the concentration that gives 50% inhibition. Turning to `CC(=O)O[C@H]1C(=O)[C@@]2(C)[C@H]([C@H](OC(=O)c3ccccc3)[C@]3(O)C[C@H](OC(=O)[C@H](O)[C@@H](NC(=O)c4ccccc4)c4ccccc4)C(C)=C1C3(C)C)[C@]1(OC(C)=O)CO[C@@H]1C[C@@H]2O` [Paclitaxel, paclitaxel], the IC50 was found to be 3.8 ± 0.1 nM in test [2], 1.9 ± 0.1 nM in test [3], 4.9 ± 0.1 nM in test [4] and 7.3 ± 0.1 nM in test [5].
With `CO[C@H]1C[C@H](O[C@H]2CC[C@@]3(C)[C@@H](C2)C[C@@H]2O[C@]24[C@@H]3[C@H](O)C(=O)[C@]2(C)[C@@H](C3=CC(=O)OC3)CC[C@]42O)O[C@@H](C)[C@@H]1O` [compound 1, (−)-Cryptanoside A], the IC50 at Na+/K+-ATPase (NKA) [6] (data reported previously) is 1200 ± 100 nM.
On to `CO[C@H]1C[C@H](O[C@H]2CC[C@@]3(C)[C@@H](C2)C[C@@H]2O[C@]24[C@@H]3[C@H](O)C(=O)[C@]2(C)[C@H](C3=CC(=O)OC3)CC[C@]42O)O[C@@H](C)[C@@H]1O` [compound 2, (−)-17-epi-cryptanoside A], for which the IC50 on Na+/K+-ATPase (NKA) [1] (read-out: IC50, inhibition of NKA activity) is > 20000 nM.
For the compound `C[C@]12CC[C@H]3[C@@H](C=CC4=CC(=O)[C@H](O)C[C@@]43C)[C@@H]1CC[C@@H]2C(=O)O` [compound 3, (+)-2-hydroxyandrosta-4,6-diene-3-one-17-carboxylic acid], the “effect on NKA at a high concentration” value in the test with Na+/K+-ATPase (NKA) [1] is on record as “activate NKA”.
With `C[C@H]1O[C@@H](O[C@H]2[C@@H](O)C[C@H](O[C@H]3[C@@H](O)C[C@H](O[C@H]4CC[C@@]5(C)[C@H](CC[C@@H]6[C@@H]5C[C@@H](O)[C@]5(C)[C@@H](C7=CC(=O)OC7)CC[C@]65O)C4)O[C@@H]3C)O[C@@H]2C)C[C@H](O)[C@@H]1O` [digoxin], the half-maximal inhibitory concentration (IC50) on Na+/K+-ATPase (NKA) [6] is 230 ± 20 nM.
